The structures appear in SMILES notation.

In ChEMBL document CHEMBL4513216, “Probing the Open Global Health Chemical Diversity Library for Multistage-Active Starting Points for Next-Generation Antimalarials” (ACS Infect Dis, 2020) one finds cytotoxicity data, which are given here for 98 compounds.

The nature of this series: Toxicity liver stage against HepG2, at 10uM. In kind it is cell-based. Further details: test concentration 10 uM, cell line HepG2-A16-CD81EGFP. The following applies: human, HepG2-A16-CD81EGFP cells; read-out: INHIBITION
The method in brief: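 Uninfected HepG2-A16-CD81EGFP cells, 3 × 10^3 per well, 1536-well, plated on prespotted compound at 10 μM final, parasite-free screening media added to match infected plates; puromycin 10 μM positive, DMSO 0.5% negative; run in parallel with 48 h PbLuc assay at 37 °C, 5% CO2; viability by CellTiter-Glo luminescence, normalized to controls.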
As to `O=C(NC1CCCCC1)c1ccc(COCC(F)(F)F)o1`, the cytotoxicity at 10 µM was found to be 14.1%.
Turning to `O=C(O)CCC(=O)N1CCC(c2noc3cc(F)ccc23)CC1`, the cytotoxicity at 10 µM was -14.8%.
As to `CC(C)Oc1ccc(CC2=N[C@](C)(CO)CO2)cc1`, the cytotoxicity at 10 µM turned out to be 16.3%.
For `COc1cccc(C(O)CN2CCN(c3cccc(C)c3)CC2)c1` (stereo not drawn), the cytotoxicity at 10 µM was -3.85%.
To `COc1nn(C)cc1C(=O)NCC1(O)CCOCC1` belongs -14.7%.
To `CC(C)(C)C(=O)NCc1cnn2ccccc12` belongs -10.6%; to `CCN1C[C@@H]2CN(C(=O)C3CC=CC3)C[C@@H]2C1=O`, 2.35%; to `CC1N(CC2CC2)C(=O)COC12CCN(C(=O)c1cnccn1)CC2` (stereo not drawn), -2.57%.
To `CC(C)NC(=O)C1CCC2(CCN(c3ncccn3)CC2)CO1` (stereo not drawn) belongs 0.442%.
Consider `O=C(COc1coc(CN2CCCCC2)cc1=O)c1ccccc1`, for which the cytotoxicity at 10 µM was 8.44%.
To `O=C1COc2ccc(S(=O)(=O)N3CCOCC3)c3c2N1CCC3` belongs 7.55%; to `O=C(NCc1ccco1)N1CCCCC1c1nc(C2CC2)no1` (stereo not drawn), -7.86%.
To `Cc1noc([C@@]23CCO[C@@H]2CCN(C(=O)C2CCOCC2)C3)n1` belongs 1.68%; to `CC(=O)N1CC[C@H]2OCC[C@@]2(C(=O)NCc2ccco2)C1`, 0.253%; to `COc1cccc(S(=O)(=O)N2CCn3cnc(COCC4CC4)c3C2)c1`, -18.9%.
For `CC(Cn1cc(Br)cn1)C(=O)Nc1ccn(C)n1` (stereo not drawn), the cytotoxicity at 10 µM is -4.49%.
To `COC(=O)c1ccnn1COc1ccc(Cl)cc1` belongs -14.8%.
As for `CCNC(=O)[C@H]1CN(Cc2ccccc2)C[C@@H]1C(=O)c1ccccc1`, the cytotoxicity at 10 µM is 3.08%.
To `c1cc(C2CN(C3CCCCC3)C2)n[nH]1` belongs 4.18%; to `CNC(=O)CCc1cc(C2CCN(c3cnccn3)CC2)nc(C)n1`, -4.65%; to `CN1CCC(c2n[nH]cc2-c2ccnc(N)c2)C1` (stereo not drawn), 3.79%.
To `CNc1cccc(C2CCCN(Cc3ncc[nH]3)C2)n1` (stereo not drawn) belongs -18%; to `CC(=O)N1CCCC(c2ccccn2)C1` (stereo not drawn), -23.7%; to `NC(=O)C1(c2cnccn2)CCCN1Cc1cccc(Cl)c1` (stereo not drawn), -2.5%.
For the compound `CCOc1cccnc1C(=O)N1CCCN(c2nc(C)cs2)CC1`, the cytotoxicity at 10 µM came out at 5.6%.
Next, `O=C(Cc1cccc(F)c1F)NC1COc2ccccc2C1=O` (stereo not drawn): 10.4%; `Cc1cnn(CC(=O)Nc2cc(-n3nnnc3C3CC3)ccc2F)c1`: -5.46%; `CCC(c1ccc(F)cc1)S(=O)(=O)CCO` (stereo not drawn): -136%.
Next, `COCCN(Cc1ccc(C)o1)C(=O)Nc1ncc(C)s1`: 10%.
To `CC(CNC(=O)OC(C)(C)C)N(C)C(=O)COc1ccccc1C#N` (stereo not drawn) belongs 1.39%.
In the case of `Cc1ccc(-n2cc(C(=O)N3CCn4c(C)nnc4C3)nn2)cc1`, the cytotoxicity at 10 µM was -141%.
Next, `Cc1ncsc1C(=O)N1CCN(Cc2cscn2)CC1`: -2.65%; `CCOCC(=O)Nc1cc(C)cnc1OC`: 4.04%.
To `CC(CC(=O)NCCS(N)(=O)=O)C1CCCCC1` (stereo not drawn) belongs -9.52%; to `COc1ccccc1-c1cc(NC(=O)COCC2CC2)[nH]n1`, -116%.
Turning to `CC(Cn1cccn1)NCCS(=O)(=O)c1ccccc1` (stereo not drawn), the cytotoxicity at 10 µM was -3.63%.
To `CCN(CCC(=O)OC)C(=O)c1cc(F)cc2[nH]cnc12` belongs -7.37%; to `CC(O)CN1CCC(CNCc2ccc(C#N)cc2)CC1` (stereo not drawn), 8.83%; to `COC(=O)CNC(=O)C12CCC(=O)N1c1cc(Cl)ccc1S2` (stereo not drawn), -0.748%.
Regarding `CCn1nc2c(cc1=O)CN(Cc1nc(N)c3ccccc3n1)CC2`, the cytotoxicity at 10 µM was -5.59%.
To `COCC(=O)N1CC(C(=O)NCC2CC2)C2(CCOCC2)C1` (stereo not drawn) belongs -105%; to `Cc1noc([C@]23COC[C@H]2CN(C(=O)N2CCCC2)C3)n1`, -103%; to `Cn1cccc1C(=O)N1CCO[C@@H]2CN(Cc3ccco3)C[C@@H]2C1`, -97.3%.
For the compound `CNC(=O)NCC1CCC2(CCN(c3ncccn3)CC2)CO1` (stereo not drawn), the cytotoxicity at 10 µM was -107%.
Next, `O=C(c1ccno1)N1CCn2cc(CN3CCCCC3)nc2C1`: -77.2%; `C[C@@H]1C[C@@H]2CCN(Cc3ccncc3)C[C@H]2O1`: -72.9%.
Next, `C[C@H]1C[C@@H]2CCN(Cc3ccccn3)C[C@H]2O1`: 5.66%.
For the compound `COC(C)(C)C(=O)N1Cc2cnc(C(C)(C)C)nc2C1`, the cytotoxicity at 10 µM was -121%.
To `COc1cccc(OCCc2cncc(C(N)=O)c2)c1` belongs -135%.
Next, `CCC1CN(C(=O)c2cc(CN(C)CCc3ccccc3)on2)CCO1` (stereo not drawn): -4.12%.
In the case of `Cc1ccnc(N2CCCC(c3nccn3C(C)C)C2)n1` (stereo not drawn), the cytotoxicity at 10 µM is -9.63%.
Next, `COCCN(Cc1ccncc1)C(=O)CCSCc1ccc(F)cc1`: 0.807%; `Cc1oc(-c2cccc(F)c2F)nc1CN(C)CCC(C)(C)O`: -4.47%.
Take `CN1CCC(NN2CCN(C)CC2)CC1`: the cytotoxicity at 10 µM is -2.76%.
On to `CCCN1CCCn2nc(CNC(=O)CC3CCS(=O)(=O)C3)cc2C1` (stereo not drawn), for which the cytotoxicity at 10 µM is -2.1%.
Next, `O=C(c1cccc(Oc2ccccc2)c1)N1CCCC(O)(CO)CC1` (stereo not drawn): -3.17%; `NC(=O)C1CCCN(c2ncnc3c2Cc2ccccc2OC3)C1` (stereo not drawn): -5.64%; `O=C1NC[C@@]2(C(=O)O)CN(Cc3cccc(CN4CCOCC4)c3)C[C@@H]12`: -7.98%.
Turning to `CC(=O)NCCC1CCCCN1S(=O)(=O)c1cccc(Cl)c1` (stereo not drawn), the cytotoxicity at 10 µM was -125%.
For `Cc1nn(C)c(C)c1NC(=O)c1cccc(CN2C[C@H]3CC[C@@H](C2)N3)c1`, the cytotoxicity at 10 µM was -0.277%.
Next, `Cc1nc(NC(=O)N2CCCC(C(F)(F)F)C2)nn1C` (stereo not drawn): 9.56%.
On to `Cc1ccsc1CCNC(=O)C1(Oc2cccnc2C)CCNCC1`, for which the cytotoxicity at 10 µM was -2.37%.
To `CCCc1nnc(NCCCn2nc(C)c(Cl)c2C)o1` belongs -0.351%.
Regarding `O=C(NCc1ccc(C(=O)N2CCCC2)cc1)c1cn2c(n1)CNCC2`, the cytotoxicity at 10 µM is -10.2%.
In the case of `CC(=O)NCCc1cn(-c2cc(F)ccc2C)cn1`, the cytotoxicity at 10 µM was -1.47%.
To `COCc1nc2ncc3c(=O)n(-c4cccc(OC)c4)ccc3n2n1` belongs 8.99%.
`O=C(CCc1nc(Cl)n[nH]1)N[C@H]1CC[C@H]1NC1Cc2ccccc2C1`: the cytotoxicity at 10 µM was -1.74%.
To `CC(C)c1ncc(S(C)(=O)=O)c(C2CCCNC2)n1` (stereo not drawn) belongs -1.34%; to `COC(=O)CCC(=O)N1CCc2[nH]nc(-c3ccc(F)c(F)c3)c2C1`, 0.604%; to `C1CC(c2noc(C3CC3)n2)N(Cc2nnc(C3CC3)o2)C1` (stereo not drawn), -5.83%.
On to `Cc1ccc(NC(=O)C2CSCN2C(=O)c2ccncc2)c(C)c1` (stereo not drawn), for which the cytotoxicity at 10 µM was -10.4%.
To `c1cncc(-c2noc(CN3CCOC(Cn4cccn4)C3)n2)c1` (stereo not drawn) belongs -11.4%; to `COc1cc(CNC2CCc3nc(C(C)C)nn3C2)cc2c1OCO2` (stereo not drawn), -5.82%; to `Cc1nnc(NC(=O)CN2CCCC(Cn3cncn3)C2)s1` (stereo not drawn), 1.71%.
`Cc1cnn(CC2CN(CC(=O)N3CCc4ccccc43)CCO2)c1` (stereo not drawn): the cytotoxicity at 10 µM is -0.77%.
To `Cc1nc(C(=O)N2CCCC2c2c(C)nn(C)c2C)ccc1C#N` (stereo not drawn) belongs -6.16%; to `O=C(CCc1ccccc1F)NS(=O)(=O)c1ccc2c(c1)OCCCO2`, -3.2%.
To `Cc1cc(C)n(C2CN(CC(=O)N3CCOCC3)C2)n1` belongs -3.2%.
On to `CN(Cc1nnc2n1CCC2)C(=O)NCCc1ccc2c(c1)OCO2`, for which the cytotoxicity at 10 µM is -4.77%.
Take `O=C(NCCN1CCCCC1)c1ccoc1`: the cytotoxicity at 10 µM is -11.3%.
To `Cc1cc(N2CCC(CC(N)=O)CC2)nc(-c2ccncc2)n1` belongs -7.22%.
To `CCN(Cc1ccc2c(c1)OCCO2)C(=O)NCc1nc(C)cs1` belongs 1.47%; to `Cc1nnc(N2CCC(CNC(=O)OC(C)(C)C)CC2)c(C#N)c1C`, 2.6%.
For the compound `O=C(C1CN(Cc2ccsc2)Cc2ccnn2C1)N1CCCC1` (stereo not drawn), the cytotoxicity at 10 µM was -6.93%.
As to `COCCC(=O)N1CC2(CCN(Cc3cccc(Cl)c3)CC2)C1`, the cytotoxicity at 10 µM stood at 5.63%.
As for `CCN(CC)c1ncc2c(c1C(=O)O)CCN(C1CCOC1)C2` (stereo not drawn), the cytotoxicity at 10 µM turned out to be 15.7%.
To `O=C(NC1CC1)N1CCc2ncc(CN3CCOCC3)n2CC1` belongs -76.5%.
On to `Cn1cnc2c1C(COCc1ccccc1)N(Cc1ccncc1)CC2` (stereo not drawn), for which the cytotoxicity at 10 µM is -1.99%.
To `Cc1ccc(CN2CCOC3(CCN(C(=O)N4CCCC4)CC3)C2)cc1` belongs 5.7%; to `O=C(NCc1ccco1)[C@H]1COC[C@H]2CN(Cc3ccccn3)C[C@H]21`, -72.4%; to `Cc1cnnn1Cc1ncn2c1CN(Cc1cccs1)CCC2`, 3.58%.
To `CC(C)OCc1ncn2c1CN(Cc1cccs1)CCC2` belongs 8.44%.
To `CC(NCc1ccncc1)c1ccc(N2CCN(C)CC2)c(F)c1` (stereo not drawn) belongs 27.8%.
Turning to `Cc1ccc(N2CC3(CCN(Cc4nccn4C)C3)CC2=O)s1` (stereo not drawn), the cytotoxicity at 10 µM was -81.9%.
To `c1cc(C2CC2)n2cnc(C3CN(Cc4nccs4)CCO3)c2c1` (stereo not drawn) belongs 1.49%; to `O=C(CC1CC1)N1C[C@@H]2CCN(c3cnccn3)C[C@@H]2C1`, 5.03%.
To `CN(C)Cc1noc2c1CN(Cc1ccsc1)CC2` belongs -2.88%; to `CC(c1ccccc1)n1cc2nc(N(C)C)[nH]cc-2c1=O` (stereo not drawn), -25.5%.
